Assays:
[1] = system: Mus musculus; assay: Antinociceptive activity in Swiss albino mouse assessed as inhibition of formalin-induced flinching at 100 mg/kg administered 30 mins prior to test measured up to 5 mins relative to control; assay type: functional
[2] = system: Rattus norvegicus; assay: Antinociceptive activity in Wistar rat partial sciatic nerve ligation model assessed as reversal of tactile allodynia at 100 mg/kg, ip after 60 mins (reference value: 12.5 +/- 1.2%); assay type: functional; conditions: route intraperitoneal
[3] = system: Rattus norvegicus; assay: Antinociceptive activity in Wistar rat chronic constriction injury model assessed as reversal of spontaneous pain response at 100 mg/kg, ip after 60 mins (reference value: 4.6 +/- 0.6%); assay type: functional; conditions: route intraperitoneal
[4] = system: Rattus norvegicus; assay: Antinociceptive activity in Wistar rat chronic constriction injury model assessed as reversal of cold allodynia at 100 mg/kg, ip after 120 mins (reference value: 5.4 +/- 1.9%); assay type: functional; conditions: route intraperitoneal
[5] = system: Rattus norvegicus; assay: Antinociceptive activity in Wistar rat chronic constriction injury model assessed as reversal of spontaneous pain response at 100 mg/kg, ip after 120 mins (reference value: 4.5 +/- 0.2%); assay type: functional; conditions: route intraperitoneal
[6] = system: Mus musculus; assay: Neurotoxicity in Swiss albino mouse assessed as minimal motor impairment at 300 mg/kg after 4 hrs by rotarod test; assay type: toxicity, organism-based; parameters: dose 300 mg/kg; conditions: in vivo
Summary of the method: (§1)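 Swiss albino mice of either sex, 20-25 g, dosed at 30, 100 and 300 mg/kg, three per group. Minimal motor impairment scored by rotarod at 0.5 and 4.0 h after dosing. Reported value is the lowest dose giving impairment in half or more of the mice.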

[7] = system: Mus musculus; assay: Neurotoxicity in Swiss albino mouse assessed as minimal motor impairment at 300 mg/kg after 0.5 hrs by rotarod test; assay type: toxicity, organism-based; parameters: dose 300 mg/kg; conditions: in vivo; summary of the method: as §1
[8] = system: Rattus norvegicus; assay: Antinociceptive activity in Wistar rat chronic constriction injury model assessed as reversal of tactile allodynia at 100 mg/kg, ip after 30 mins (reference value: 3.4 +/- 0.8%); assay type: functional; conditions: route intraperitoneal
[9] = system: Rattus norvegicus; assay: Antinociceptive activity in Wistar rat chronic constriction injury model assessed as reversal of mechanical allodynia at 100 mg/kg, ip after 30 mins (reference value: 4.7 +/- 2.1%); assay type: functional; conditions: route intraperitoneal
[10] = system: Rattus norvegicus; assay: Antinociceptive activity in Wistar rat chronic constriction injury model assessed as reversal of cold allodynia at 100 mg/kg, ip after 30 mins (reference value: 0.6 +/- 2.7%); assay type: functional; conditions: route intraperitoneal
[11] = system: Rattus norvegicus; assay: Antinociceptive activity in Wistar rat partial sciatic nerve ligation model assessed as reversal of spontaneous pain response at 100 mg/kg, ip after 30 mins (reference value: 3.2 +/- 0.3%); assay type: functional; conditions: route intraperitoneal
[12] = system: Rattus norvegicus; assay: Antinociceptive activity in Wistar rat partial sciatic nerve ligation model assessed as reversal of cold allodynia at 100 mg/kg, ip after 60 mins (reference value: 2.5 +/- 0.3%); assay type: functional; conditions: route intraperitoneal
[13] = system: Mus musculus; assay: Antinociceptive activity in Swiss albino mouse assessed as inhibition of formalin-induced flinching at 100 mg/kg administered 30 mins prior to test measured for 10 to 30 mins relative to control; assay type: functional
[14] = system: Rattus norvegicus; assay: Antinociceptive activity in Wistar rat chronic constriction injury model assessed as reversal of tactile allodynia at 100 mg/kg, ip after 60 mins (reference value: 1.3 +/- 0.3%); assay type: functional; conditions: route intraperitoneal
[15] = system: Mus musculus; assay: Antinociceptive activity in Swiss albino mouse assessed as inhibition of acetic acid-induced writhing at 100 mg/kg administered 30 mins prior to acetic acid-challenge measured for 30 mins relative to control; assay type: functional
Summary of the method: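 Swiss albino mice (20–25 g, either sex); writhing induced by i.p. 0.1 mL of 2.0% v/v acetic acid given half an hour after test compound dosing.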

[16] = system: Rattus norvegicus; assay: Antinociceptive activity in Wistar rat chronic constriction injury model assessed as reversal of mechanical allodynia at 100 mg/kg, ip after 60 mins (reference value: 4.9 +/- 1.0%); assay type: functional; conditions: route intraperitoneal
[17] = system: Rattus norvegicus; assay: Antinociceptive activity in Wistar rat partial sciatic nerve ligation model assessed as reversal of spontaneous pain response at 100 mg/kg, ip after 120 mins (reference value: 1.2 +/- 0.1%); assay type: functional; conditions: route intraperitoneal
[18] = system: Rattus norvegicus; assay: Antinociceptive activity in Wistar rat partial sciatic nerve ligation model assessed as reversal of mechanical allodynia at 100 mg/kg, ip after 30 mins (reference value: 2.9 +/- 0.3%); assay type: functional; conditions: route intraperitoneal
[19] = system: Rattus norvegicus; assay: Antinociceptive activity in Wistar rat chronic constriction injury model assessed as reversal of spontaneous pain response at 100 mg/kg, ip after 30 mins (reference value: 8.9 +/- 4.6%); assay type: functional; conditions: route intraperitoneal
[20] = system: Rattus norvegicus; assay: Antinociceptive activity in Wistar rat chronic constriction injury model assessed as reversal of tactile allodynia at 100 mg/kg, ip after 120 mins (reference value: 4.1 +/- 2.1%); assay type: functional; conditions: route intraperitoneal
[21] = system: Rattus norvegicus; assay: Antinociceptive activity in Wistar rat partial sciatic nerve ligation model assessed as reversal of cold allodynia at 100 mg/kg, ip after 30 mins (reference value: 4.1 +/- 1.0%); assay type: functional; conditions: route intraperitoneal
[22] = system: Rattus norvegicus; assay: Antinociceptive activity in Wistar rat partial sciatic nerve ligation model assessed as reversal of mechanical allodynia at 100 mg/kg, ip after 120 mins (reference value: 2.9 +/- 0.3%); assay type: functional; conditions: route intraperitoneal
[23] = system: Rattus norvegicus; assay: Antinociceptive activity in Wistar rat partial sciatic nerve ligation model assessed as reversal of spontaneous pain response at 100 mg/kg, ip after 60 mins (reference value: 2.9 +/- 0.3%); assay type: functional; conditions: route intraperitoneal
[24] = system: Rattus norvegicus; assay: Antinociceptive activity in Wistar rat partial sciatic nerve ligation model assessed as reversal of tactile allodynia at 100 mg/kg, ip after 30 mins (reference value: 7.7 +/- 0.7%); assay type: functional; conditions: route intraperitoneal
[25] = system: Rattus norvegicus; assay: Antinociceptive activity in Wistar rat partial sciatic nerve ligation model assessed as reversal of tactile allodynia at 100 mg/kg, ip after 120 mins relative to control; assay type: functional; conditions: route intraperitoneal
[26] = system: Rattus norvegicus; assay: Antinociceptive activity in Wistar rat chronic constriction injury model assessed as reversal of mechanical allodynia at 100 mg/kg, ip after 120 mins (reference value: 5.3 +/- 0.5%); assay type: functional; conditions: route intraperitoneal
[27] = system: Rattus norvegicus; assay: Antinociceptive activity in Wistar rat partial sciatic nerve ligation model assessed as reversal of mechanical allodynia at 100 mg/kg, ip after 60 mins (reference value: 2.8 +/- 0.3%); assay type: functional; conditions: route intraperitoneal
[28] = system: Rattus norvegicus; assay: Antinociceptive activity in Wistar rat partial sciatic nerve ligation model assessed as reversal of cold allodynia at 100 mg/kg, ip after 120 mins (reference value: 1.5 +/- 0.5%); assay type: functional; conditions: route intraperitoneal
[29] = system: Rattus norvegicus; assay: Antinociceptive activity in Wistar rat chronic constriction injury model assessed as reversal of cold allodynia at 100 mg/kg, ip after 60 mins (reference value: 6.3 +/- 1.9%); assay type: functional; conditions: route intraperitoneal

| SMILES | inhibition in vivo at 100 mg/kg [1] [%] | Activity [2] [%] | Activity [3] [%] | Activity [4] [%] | Activity [5] [%] | Activity [6] | Activity [7] | Activity [8] [%] | Activity [9] [%] | Activity [10] [%] | Activity [11] [%] | Activity [12] [%] | inhibition in vivo at 100 mg/kg [13] [%] | Activity [14] [%] | inhibition in vivo at 100 mg/kg [15] [%] | Activity [16] [%] | Activity [17] [%] | Activity [18] [%] | Activity [19] [%] | Activity [20] [%] | also measured |
| --- | --- | --- | --- | --- | --- | --- | --- | --- | --- | --- | --- | --- | --- | --- | --- | --- | --- | --- | --- | --- | --- |
| CCN1CCc2c(c(C)nn2C(=O)Nc2cc(C)ccc2F)C1 | 5.2 | 15.1 | 11 | 2.8 | 51.8 | Non-toxic | Non-toxic | 6.6 | 35.7 | 15 | 57.6 | 16 | 15 | 9.9 | 10.5 | 42.9 | 17.3 | 44.8 | 15 | 13.7 | Activity [21]: 13%; Activity [22]: 18.2%; Activity [23]: 26.6%; Activity [24]: 20.2%; Activity [25]: 3.5%; Activity [26]: 14.3%; Activity [27]: 40.2%; Activity [28]: 7.9%; Activity [29]: 21.2% |
| CCN1CCc2c(c(C(C)(C)C)nn2C(=O)Nc2ccc(Cl)cc2)C1 | 3.5 | 3.5 | 22.3 | 10.5 | 12.5 | Non-toxic | Non-toxic | 13.8 | 20 | 17.8 | 20.9 | 17.2 | 68.3 | 13.8 | 15.8 | 11.7 | 6.3 | 11.1 | 18.3 | 12.8 | Activity [21]: 18.2%; Activity [22]: 11.1%; Activity [23]: 13.9%; Activity [24]: 15.1%; Activity [25]: 28.5%; Activity [26]: 2.2%; Activity [27]: 16.7%; Activity [28]: 10.6%; Activity [29]: 10.8% |
| CCN1CCc2c(c(C)nn2C(=O)Nc2cccc(C(F)(F)F)c2)C1 | 4.4 | 11.1 | 15.2 | 7 | 12.5 | Non-toxic | Non-toxic | 4.41 | 13.4 | 12.1 | 20.7 | 15.7 | 23.1 | 11.8 | 56.1 | 20.5 | 13.8 | 15.6 | 13.3 | 11.8 | Activity [21]: 30.2%; Activity [22]: 10.6%; Activity [23]: 10.2%; Activity [24]: 69.7%; Activity [25]: 11.1%; Activity [26]: 21.8%; Activity [27]: 11.1%; Activity [28]: 20.9%; Activity [29]: 13.7% |
| CCN1CCc2c(c(C)nn2C(=O)Nc2c(C)cccc2C)C1 | 12.2 | 46.4 | 68.3 | 13.4 | 53.7 | Non-toxic | Non-toxic | 55 | 67 | 63.4 | 70.3 | 41.6 | 78.9 | 58 | 60.5 | 73.2 | 58.4 | 57.8 | 77.3 | 65.1 | Activity [21]: 61.3%; Activity [22]: 44.4%; Activity [23]: 66.1%; Activity [24]: 18.4%; Activity [25]: 38.3%; Activity [26]: 26.1%; Activity [27]: 69.4%; Activity [28]: 37.2%; Activity [29]: 52.6% |
| CCN1CCc2c(c(C)nn2C(=O)Nc2ccc(Cl)cc2)C1 | 1.7 | 8.2 | 15 | 9.5 | 27.4 | Non-toxic | Non-toxic | 13.2 | 14.6 | 15.9 | 13.6 | 7.9 | 7.5 | 8 | 55.2 | 14.6 | 11 | 17.5 | 16.9 | 19.7 | Activity [21]: 13.2%; Activity [22]: 11.3%; Activity [23]: 12.7%; Activity [24]: 18.1%; Activity [25]: 14.2%; Activity [26]: 8.3%; Activity [27]: 5%; Activity [28]: 11%; Activity [29]: 23% |

— ChEMBL document CHEMBL2412964, “Discovery of novel tetrahydro-pyrazolo [4,3-c] pyridines for the treatment of neuropathic pain: synthesis and neuropharmacology” (Eur J Med Chem, 2013)
